Results from different studies.
Each line is one published result; the experiments were not run side by side.
Target: Serine/threonine-protein kinase MARK1 (MARK1, Homo sapiens, UniProt Q9P0L2)

SMILES | effect on | technique | concentration | remaining binding [%]
O=C(c1ccc(Nc2nccc(-c3cc4ccccc4s3)n2)cc1)N1CCC(N2CCCC2)CC1 | binding | competition with immobilised ligand | 1 µM | 62
c1cnn2ncc(-c3ccnc(N4CCC45COC5)n3)c2c1 | binding |  | 1 µM | 91
FC(F)(F)Oc1cccc(-c2cnc3ccc(-c4ccncc4)nn23)c1 | cell-free assay | competition with immobilised ligand | 5 µM | 79
O=C(NCCCN1CCOCC1)c1ccc(Nc2ncc(Cl)c(-c3ccc(Cl)s3)n2)cc1 | binding | competition with immobilised ligand | 1 µM | 25
COCCOc1nc(-c2ccc(Cl)nc2)nc2c1CN(C(=O)c1ncn3ccccc13)CC2 | cell-free assay | competition with immobilised ligand | 0.1 µM | 100
N[C@H]1CCN(c2nccc(-c3cnn4ncccc34)n2)C1 | binding |  | 1 µM | 100
Cc1cnc(Nc2ccc(C(=O)N3CCC(N4CCCC4)CC3)cc2)nc1-c1cc2ccccc2s1 | binding | competition with immobilised ligand | 1 µM | 22
CN(CCCC(F)(F)F)c1nccc(-c2cnn3ncccc23)n1 | binding |  | 1 µM | 100
COc1cnc(Nc2cccc(S(N)(=O)=O)c2)nc1N1CCN(c2ccccc2)C(=O)C1 | binding | competition with immobilised ligand | 1 µM | 95
C[C@@H]1CCN(c2nccc(-c3cnn4ncccc34)n2)C1 | binding |  | 1 µM | 100
C[C@@H](c1ccc(-n2cnc3c(N)ncnc32)cc1)N1CCc2nn(C)c(Cc3ccccc3)c2C1=O | binding | competition with immobilised ligand | 0.1 µM | 88
CNC(=O)Nc1ccc2c(c1)CC[C@@]21OC(=O)N(CC(=O)N(Cc2ccc(F)cc2)[C@@H](C)C(F)(F)F)C1=O | cell-free assay | competition with immobilised ligand | 1 µM | 89
c1cncc(-c2cccc(Nc3nccc(NC4CCCCC4)n3)c2)c1 | binding | competition with immobilised ligand | 10 µM | 90
COc1ccc2cc(OCC3(C(=O)O)CN(C(=O)c4ccc(F)cc4)C3)ccc2c1 | cell-free assay | competition with immobilised ligand | 1 µM | 100
O=C(NCC1CCOCC1)c1n[nH]cc1NC(=O)c1c(F)cccc1F | binding | competition with immobilised ligand | 1 µM | 100
CN(C)c1nccc(-c2cnc3ncccn23)n1 | binding |  | 1 µM | 80
CCS(=O)(=O)c1cc2cc(C[C@](O)(CC(C)(C)c3ccc(F)cc3C(N)=O)C(F)(F)F)[nH]c2cn1 | cell-free assay | competition with immobilised ligand | 1 µM | 100
CC1CCCN1c1nccc(-c2cnn3ncccc23)n1 (stereo not shown) | binding |  | 1 µM | 100
Cc1cc(NC(=O)c2cccc(S(F)(F)(F)(F)F)c2)cc(-n2ccn3nc(-c4cccnc4)cc23)c1 | cell-free assay | competition with immobilised ligand | 1 µM | 100
C=CC(=O)N1CCC(C(=O)NCC(=O)N2CCN(c3nc(-c4cnc(N)nc4C(F)F)nc(N4CCOCC4)n3)CC2)CC1 | binding | competition with immobilised ligand | 1 µM | 100
CN(C)c1ncc(F)c(-c2cnn3ncccc23)n1 | binding |  | 1 µM | 100
O=c1nc(-c2ccccn2)sc2ccccc12 | binding | competition with immobilised ligand | 1 µM | 100
